What was measured:
Cytotoxicity assay = format: cell-based, human; settings: human, MT-4 cells
Method in brief: (§1)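 MT-4 cells grown in RPMI-1640 with 10% FBS, 100 units per mL penicillin and streptomycin, at 37 °C in humidified 5% CO2. Cells seeded at 50 000 per well and exposed to test compound (2.5, 5, 10, 20, 40, 80 μM) for five days at 37 °C. MTT (final 0.5 mg mL−1) added for 2 h, then DMSO. A570 read; measured three times; CC50 calculated.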

HIV-1 integrase = HIV-1 integrase (Human immunodeficiency virus type 1 group M subtype B, UniProt P04585); experiment: Strand transfer inhibition assay; format: biochemical
MT-4 cells = experiment: Cytotoxicity assay; format: cell-based, human; settings: read-out: CC50, concentration that inhibits the proliferation of MT-4 cells by 50%, MTT, five days, average of at least three independent experiments
Method in brief: as §1

Row | Compound | CC50 at 5 days (Cytotoxicity assay) [µM] | IC50 (HIV-1 integrase) [µM] | CC50 (MT-4 cells) [µM]
1 | CCOC(=O)c1[nH]c2ccc(NC(=O)c3ccc(F)cc3)cc2c1Br [Compound 13a, ethyl 3-bromo-5-(4-fluorobenzamido)-1H-indole-2-carboxylate] | > 80 | 26 ± 1.27 | 
2 | CCOC(=O)c1[nH]c2ccc(NC(=O)c3cnccn3)cc2c1Br [Compound 13b, Ethyl 3-bromo-5-(pyrazine-2-carboxamido)-1H-indole-2-carboxylat] | > 80 | 11.7 ± 1.08 | 
3 | CCOC(=O)c1[nH]c2ccccc2c1Nc1cccc(OC)c1 [Compound 4b, Ethyl 3-((3-methoxyphenyl)amino)-1H-indole-2-carboxylate] | > 80 | 10.2 ± 0.67 | 
4 | 5-nitro-3-(((4-(trifluoromethyl)benzyl)oxy)methyl)-1H-indole-2-carboxylic acid [Compound 10a] |  |  | 65.2 ± 5.22
5 | CCOC(=O)c1[nH]c2ccccc2c1Nc1ccccc1Cl [Compound 4f, Ethyl 3-((2-chlorophenyl)amino)-1H-indole-2-carboxylate] | > 80 | > 40 | 
6 | CCOC(=O)c1cc2ccc(Nc3ccc(OC)cc3)cc2[nH]1 [Compound 16c, Ethyl 6-((4-methoxyphenyl)amino)-1H-indole-2-carboxylate] | > 80 | > 40 | 
7 | CCOC(=O)c1cc2ccc(NCc3ccccc3Cl)cc2[nH]1 [Compound 16i, Ethyl 6-((2-chlorobenzyl)amino)-1H-indole-2-carboxylate] | > 80 | 14.6 ± 1.12 | 
8 | CCOC(=O)c1cc2ccc(NCCc3ccc(F)cc3)cc2[nH]1 [Compound 16k, Ethyl 6-((4-fluorophenethyl)amino)-1H-indole-2-carboxylate] | > 80 | > 40 | 
9 | CCOC(=O)c1cc2ccc(Nc3cccc(OC)c3)cc2[nH]1 [Compound 16d, Ethyl 6-((3-methoxyphenyl)amino)-1H-indole-2-carboxylate] | > 80 | > 40 | 
10 | CCOC(=O)c1cc2ccc(NCc3ccccc3F)cc2[nH]1 [Compound 16h, Ethyl 6-((2-fluorobenzyl)amino)-1H-indole-2-carboxylate] | > 80 | 8.68 ± 0.77 | 
11 | isopropyl 5-nitro-3-((4-(trifluoromethyl)phenethoxy) methyl)-1H-indole-2-carboxylate [Compound 9a] |  |  | 54.3 ± 4.79
12 | O=C(O)c1cc2ccc(Nc3ccc(F)cc3)cc2[nH]1 [Compound 17a, 6-((4-Fluorophenyl)amino)-1H-indole-2-carboxylic acid] | > 80 | 3.11 ± 0.18 | 
13 | CCOC(=O)c1cc2ccc(Nc3ccc(OC)c(F)c3)cc2[nH]1 [Compound 16f, Ethyl 6-((3-fluoro-4-methoxyphenyl)amino)-1H-indole-2-carboxylate] | > 80 | > 40 | 
14 | CCOC(=O)c1cc2ccc(NCc3cccc(F)c3)cc2[nH]1 [Compound 16g, Ethyl 6-((3-fluorobenzyl)amino)-1H-indole-2-carboxylate] | > 80 | > 40 | 
15 | CCOC(=O)c1cc2ccc(Nc3ccc(Br)cc3)cc2[nH]1 [Compound 16b, Ethyl 6-((4-bromophenyl)amino)-1H-indole-2-carboxylate] | > 80 | > 40 | 
16 | COc1ccc(Nc2ccc3cc(C(=O)O)[nH]c3c2)cc1 [Compound 17c, 6-((4-Methoxyphenyl)amino)-1H-indole-2-carboxylic acid] | > 80 | 12.3 ± 1.06 | 
17 | CCOC(=O)c1[nH]c2ccccc2c1Nc1ccccc1OC [Compound 4a, ethyl 3-((2-methoxyphenyl)amino)-1H-indole-2-carboxylate] | > 80 | 10.1 ± 0.56 | 
18 | O=C(O)c1cc2ccccc2[nH]1 [Compound 1, indole-2-carboxylic acid] | > 80 | 32.4 ± 4.51 | 
19 | CCOC(=O)c1[nH]c2ccccc2c1Nc1ccc(OC)c(F)c1 [Compound 4d, Ethyl 3-((3-fluoro-4-methoxyphenyl)amino)-1H-indole-2-carboxylate] | > 80 | 15.6 ± 1.03 | 
20 | COc1ccccc1Nc1ccc2cc(C(=O)O)[nH]c2c1 [Compound 17e, 6-((2-Methoxyphenyl)amino)-1H-indole-2-carboxylic acid] | > 80 | 7.08 ± 0.63 | 
21 | CCOC(=O)c1cc2ccc(Nc3ccccc3OC)cc2[nH]1 [Compound 16e, Ethyl 6-((2-methoxyphenyl)amino)-1H-indole-2-carboxylate] | > 80 | > 40 | 
22 | CCOC(=O)c1[nH]c2ccccc2c1Nc1ccc(OC)cc1 [Compound 4c, Ethyl 3-((4-methoxyphenyl)amino)-1H-indole-2-carboxylate] | > 80 | > 40 | 
23 | O=C(O)c1cc2ccc(Nc3ccc(Br)cc3)cc2[nH]1 [Compound 17b, 6-((4-Bromophenyl)amino)-1H-indole-2-carboxylic acid] | > 80 | 6.67 ± 0.51 | 
24 | COc1ccc(Nc2ccc3cc(C(=O)O)[nH]c3c2)cc1F [Compound 17f, 6-((3-Fluoro-4-methoxyphenyl)amino)-1H-indole-2-carboxylic acid] | > 80 | 14.1 ± 0.78 | 
25 | O=C(O)c1cc2ccc(NCc3cccc(F)c3)cc2[nH]1 [Compound 17g, 6-((3-Fluorobenzyl)amino)-1H-indole-2-carboxylic acid] | > 80 | 15.6 ± 1.09 | 
26 | CCOC(=O)c1cc2ccc(NCc3ccc(OC)cc3)cc2[nH]1 [Compound 16j, Ethyl 6-((4-methoxybenzyl)amino)-1H-indole-2-carboxylate] | > 80 | 9.67 ± 0.89 | 
27 | CCOC(=O)c1[nH]c2ccccc2c1Nc1ccc(F)cc1 [Compound 4e, Ethyl 3-((4-fluorophenyl)amino)-1H-indole-2-carboxylate] | > 80 | 15.7 ± 1.06 | 
28 | Cc1nnc(C(=O)NC(C)(C)c2nc(C(=O)NCc3ccc(F)cc3)c(O)c(=O)n2C)o1 [RAL, Raltegravir, reference compound] | > 80 |  | 
29 | Isopropyl 3-((4-chlorophenethoxy)methyl)-5-nitro-1H-indole-2-carboxylate [Compound 9b] |  |  | > 80
30 | CCOC(=O)c1cc2ccc(Nc3ccc(F)cc3)cc2[nH]1 [Compound 16a, Ethyl 6-((4-fluorophenyl)amino)-1H-indole-2-carboxylate] | > 80 | > 40 | 
